In ChEMBL document CHEMBL3994667, “Small Molecule Lysyl Oxidase-like 2 (LOXL2) Inhibitors: The Identification of an Inhibitor Selective for LOXL2 over LOX” (ACS Med Chem Lett, 2017):
Activity calls are given as the source filed them. No cut-off for these calls is given here.

Key:
Lysyl oxidase homolog 2 [1] = biological target: T1, Lysyl oxidase homolog 2 (Homo sapiens, UniProt Q9Y4K0); assay: Inhibition of full length recombinant human LOXL2 expressed in CHO cells spiked into human whole blood assessed as reduction in H2O2 production using DAP as substrate preincubated for 2 followed by substrate addition measured every 90 secs for 45 mins by Amplex red dye based fluorescence assay; assay type: cell-based
T1 sequence (Q9Y4K0 whole entry): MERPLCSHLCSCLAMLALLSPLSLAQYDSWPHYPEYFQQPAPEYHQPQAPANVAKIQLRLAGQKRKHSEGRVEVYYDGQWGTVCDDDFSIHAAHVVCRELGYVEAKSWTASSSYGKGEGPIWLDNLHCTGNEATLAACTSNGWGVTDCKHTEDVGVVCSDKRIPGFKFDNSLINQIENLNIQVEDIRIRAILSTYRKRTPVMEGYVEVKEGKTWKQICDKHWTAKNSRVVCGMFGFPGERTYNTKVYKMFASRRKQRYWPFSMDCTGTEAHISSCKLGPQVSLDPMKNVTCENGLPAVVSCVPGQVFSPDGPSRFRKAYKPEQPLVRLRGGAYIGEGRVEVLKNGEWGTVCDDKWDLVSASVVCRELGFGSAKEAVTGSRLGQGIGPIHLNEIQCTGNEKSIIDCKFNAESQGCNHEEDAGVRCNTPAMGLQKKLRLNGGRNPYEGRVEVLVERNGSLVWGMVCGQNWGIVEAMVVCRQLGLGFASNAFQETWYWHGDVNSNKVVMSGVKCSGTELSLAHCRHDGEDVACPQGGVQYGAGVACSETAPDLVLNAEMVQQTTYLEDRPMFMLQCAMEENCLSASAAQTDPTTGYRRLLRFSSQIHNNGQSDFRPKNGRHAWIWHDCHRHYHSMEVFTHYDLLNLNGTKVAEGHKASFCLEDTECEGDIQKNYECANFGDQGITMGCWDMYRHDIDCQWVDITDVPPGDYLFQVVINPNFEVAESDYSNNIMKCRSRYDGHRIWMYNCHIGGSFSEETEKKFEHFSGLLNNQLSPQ
Summary of the method: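 Human recombinant LOXL2 spiked into human whole blood. Oxidative deamination of 1,5-diaminopentane measured as H2O2 with Amplex Red. IC50 expressed as geometric mean x/÷ geometric SD with N.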

Lysyl oxidase homolog 2 [2] = biological target: T1, Lysyl oxidase homolog 2; assay: Inhibition of full length recombinant human LOXL2 expressed in CHO cells assessed as reduction in H2O2 production using DAP as substrate preincubated for 2 hrs followed by substrate addition measured every 2 minutes for 50 minutes in presence of BSA by Amplex red dye based fluorescence assay
Summary of the method: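 Serum-free concentrated conditioned medium from CHO cells stably expressing human LOXL2, supplemented with BSA. Compounds preincubated for 2 h (the screening preincubation time). Substrate was 1,5-diaminopentane, and the H2O2 formed was detected with Amplex Red. IC50 given as geometric mean x/÷ geometric SD over N determinations.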

Lysyl oxidase homolog 3 = biological target: T2, Lysyl oxidase homolog 3 (Homo sapiens, UniProt P58215); assay: Inhibition of recombinant human C-terminal His10-tagged LOXL3 (1 to 753 residues) assessed as reduction in H2O2 production using DAP as substrate preincubated for 2 hrs followed by substrate addition measured every 2 minutes for 50 minutes by Amplex red dye based fluorescence assay
T2 sequence (P58215 whole entry): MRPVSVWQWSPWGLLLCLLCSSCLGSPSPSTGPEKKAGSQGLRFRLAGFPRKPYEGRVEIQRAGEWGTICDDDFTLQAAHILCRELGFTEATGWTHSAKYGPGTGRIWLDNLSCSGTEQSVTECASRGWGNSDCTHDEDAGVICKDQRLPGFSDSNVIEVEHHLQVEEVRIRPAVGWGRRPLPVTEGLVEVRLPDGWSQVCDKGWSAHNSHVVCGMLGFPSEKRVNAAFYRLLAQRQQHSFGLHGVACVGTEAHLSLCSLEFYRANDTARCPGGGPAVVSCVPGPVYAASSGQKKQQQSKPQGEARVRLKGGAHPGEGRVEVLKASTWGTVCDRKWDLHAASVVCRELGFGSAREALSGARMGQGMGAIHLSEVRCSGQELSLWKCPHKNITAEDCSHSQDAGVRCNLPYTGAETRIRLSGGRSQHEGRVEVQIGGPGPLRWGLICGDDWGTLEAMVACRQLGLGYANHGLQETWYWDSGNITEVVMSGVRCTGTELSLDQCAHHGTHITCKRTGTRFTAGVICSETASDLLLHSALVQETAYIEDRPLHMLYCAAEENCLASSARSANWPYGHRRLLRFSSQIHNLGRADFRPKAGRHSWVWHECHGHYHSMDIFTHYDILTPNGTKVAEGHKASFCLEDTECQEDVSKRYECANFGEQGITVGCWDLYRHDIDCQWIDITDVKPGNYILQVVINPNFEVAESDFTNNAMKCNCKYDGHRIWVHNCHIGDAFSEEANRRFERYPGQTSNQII

[3] = biological target: T3, Amine oxidase [copper-containing] 3 (Homo sapiens) (UniProt Q16853); assay: Inhibition of SSAO in human plasma at 30 uM using benzylamine as substrate preincubated for 2 hrs followed by substrate addition measured every 30 secs for 15 minutes by Amplex red dye based fluorescence assay
T3 sequence (whole entry): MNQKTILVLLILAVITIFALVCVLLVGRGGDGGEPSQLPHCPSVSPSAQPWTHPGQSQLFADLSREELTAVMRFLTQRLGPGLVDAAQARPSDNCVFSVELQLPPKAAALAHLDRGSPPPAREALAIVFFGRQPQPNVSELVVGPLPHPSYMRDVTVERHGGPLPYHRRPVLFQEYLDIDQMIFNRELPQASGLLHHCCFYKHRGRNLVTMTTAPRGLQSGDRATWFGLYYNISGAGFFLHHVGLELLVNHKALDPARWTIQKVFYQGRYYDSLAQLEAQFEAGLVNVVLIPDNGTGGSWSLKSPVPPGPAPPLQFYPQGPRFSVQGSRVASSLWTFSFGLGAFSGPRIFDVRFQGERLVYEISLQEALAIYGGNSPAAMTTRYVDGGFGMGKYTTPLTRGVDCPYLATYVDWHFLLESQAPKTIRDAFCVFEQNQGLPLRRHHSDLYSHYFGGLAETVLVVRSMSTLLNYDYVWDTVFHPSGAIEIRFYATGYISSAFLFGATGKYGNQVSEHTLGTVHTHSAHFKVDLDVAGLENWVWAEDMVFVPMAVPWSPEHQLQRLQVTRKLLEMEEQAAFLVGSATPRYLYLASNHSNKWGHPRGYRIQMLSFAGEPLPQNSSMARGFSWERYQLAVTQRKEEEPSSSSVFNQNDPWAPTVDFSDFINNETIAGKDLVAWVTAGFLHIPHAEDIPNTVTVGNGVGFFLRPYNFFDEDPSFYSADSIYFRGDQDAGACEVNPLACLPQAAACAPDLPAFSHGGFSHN

Cytochrome P450 2D6 = Cytochrome P450 2D6 (Homo sapiens, UniProt P10635); assay: Inhibition of CYP2D6 (unknown origin); assay type: ADME
Sequence of Cytochrome P450 2D6 (P10635 whole entry): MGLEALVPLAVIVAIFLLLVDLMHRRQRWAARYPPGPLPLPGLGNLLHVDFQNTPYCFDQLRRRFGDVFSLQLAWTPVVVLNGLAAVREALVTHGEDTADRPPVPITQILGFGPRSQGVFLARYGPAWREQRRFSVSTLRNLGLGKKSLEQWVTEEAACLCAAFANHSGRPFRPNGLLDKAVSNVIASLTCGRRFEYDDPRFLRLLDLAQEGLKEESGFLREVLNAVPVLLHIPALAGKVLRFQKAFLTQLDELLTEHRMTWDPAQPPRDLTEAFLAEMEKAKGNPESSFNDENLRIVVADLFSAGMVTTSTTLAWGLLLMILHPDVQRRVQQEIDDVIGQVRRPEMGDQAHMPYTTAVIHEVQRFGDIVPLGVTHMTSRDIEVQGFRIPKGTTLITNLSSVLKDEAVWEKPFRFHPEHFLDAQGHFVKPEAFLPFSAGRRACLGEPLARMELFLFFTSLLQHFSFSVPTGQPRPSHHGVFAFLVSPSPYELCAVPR

IC50 (Lysyl oxidase homolog 2 [1]): 1450 nM | IC50 (Lysyl oxidase homolog 2 [2]): 190 nM | IC50 (Lysyl oxidase homolog 3): 214 nM | inhibition [3]: inactive | IC50 (Cytochrome P450 2D6): > 30 µM
SMILES: NCc1ccnc(Cl)c1
